EBI2 block – blocks human EBI2 receptor beta-arrestin signaling; P32249; EBI2 beta-arrestin recruitment, luminescence, 7a,25-OHC stimulated; AID 651636; 360,000 compounds, 0.81% hits; inhibition, % at 5 µM; in the data active = inhibition above about 38%;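 note: enzyme fragment complementation signal reports receptor beta-arrestin coupling in cells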
APJ antagonist – antagonists of human APJ apelin receptor. CHO-K1 APJ beta-arrestin complementation, luminescence. 330,000 compounds, 0.32% hits. P35414. AID 2521. inhibition, % at 20 µM;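 active = inhibition above about 40% at 20 µM, limit read from the data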;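 note: cells challenged with 10 nM apelin-13 agonist together with compound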
CXCR6 block – CXCR6 (human) receptor inhibition; O00574; CHO-K1 PathHunter CXCR6 beta-arrestin, luminescence; inhibition, % at 20 µM; 360,000 compounds, 0.36% hits; AID 602244; in the data active = inhibition above about 34%, passing the limit was not always enough;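 note: antagonist mode with CXCL16 agonist at 10 nM final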
Target sequence (O00574 whole entry, looked up): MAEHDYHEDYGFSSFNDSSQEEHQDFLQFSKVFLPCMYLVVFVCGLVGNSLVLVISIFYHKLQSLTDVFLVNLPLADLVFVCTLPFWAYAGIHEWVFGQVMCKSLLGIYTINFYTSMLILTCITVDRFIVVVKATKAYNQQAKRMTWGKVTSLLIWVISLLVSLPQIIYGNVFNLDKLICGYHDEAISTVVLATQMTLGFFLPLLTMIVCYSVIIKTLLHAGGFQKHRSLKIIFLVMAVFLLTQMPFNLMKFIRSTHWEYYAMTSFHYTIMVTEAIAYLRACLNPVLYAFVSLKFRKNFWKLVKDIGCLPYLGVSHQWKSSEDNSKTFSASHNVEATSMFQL
CCR6 antagonist – antagonists of human CCR6 receptor; P51684; CHO-K1 CCR6 PathHunter beta-arrestin, luminescence, CCL20-stimulated; inhibition, % at 20 µM; 340,000 compounds, 0.49% hits; AID 493098;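 active = compounds whose inhibition of the agonist-driven luminescence signal at 20 µM reaches about 50%, limit read from the data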;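 note: cells stimulated with CCL20 at 14 nM final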
APJ ag – activates the human apelin receptor APJ | P35414 | CHO-K1 APJ PathHunter beta-arrestin, luminescence; 0% DMSO wells, 100% apelin | activation, % at 20 µM | 330,000 compounds, 0.11% hits | AID 2520;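 active = activation more than six SD over the plate average, tested at 20 µM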
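assay system = CHO-K1 APJ beta-arrestin complementation cell line | input = cell density 1000 per well | dosing = compound 20 µM once, DMSO 1% | timing = compound 90 min 25 °C, reagent 1 h | measured by = luminescence from split beta-galactosidase complementation, Galacton Star/Emerald II substrate | read-out basis = APJ agonist activity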
Hits are given with their value; . = inactive; / = no result given. Hits are enriched below; roughly 1.5% of the tested compounds scored in any of these assays.

SMILES	EBI2 block	APJ antagonist	CXCR6 block	CCR6 antagonist	APJ ag
O=C(Sc1cccc2cccnc12)c1ccc(F)cc1	/	44	/	/	.
Cc1ccc(NC(=O)CSc2nc3ncc(Cl)cc3[nH]2)c(C)c1	.	.	.	.	.
Cc1nc2[nH]c(=O)n(O)c(=O)c2s1	.	/	.	.	/
Cc1c(C(=O)NC(=S)Nc2ccc3c4c(cccc24)CC3)cccc1[N+](=O)[O-]	.	.	.	67.3	.
Cc1[nH]c2ccccc2c1/C=N/Nc1ccc([N+](=O)[O-])cc1	42	/	.	65	/
COc1ccc(C(=O)/C=C/C(=O)N(CC(=O)NC2CCCCC2)Cc2ccc(F)cc2)c(O)c1	.	/	59.7	97.5	/
CCNC(=O)c1ccc(C2SCC(=O)N2CCc2ccccc2)cc1 (configuration not stated)	.	.	.	.	.
O=C1C(SCCO)=C(SCCO)C(=O)c2ccccc21	.	.	103	108	.
Cc1nn(C2CC(O)C(O)C(CO)O2)c(=O)[nH]c1=O (configuration not stated)	.	/	.	.	/
O=C1/C(=C\c2ccc(Cl)c(Cl)c2)CN(C(=O)CCN2CCOCC2)C/C1=C/c1ccc(Cl)c(Cl)c1	90	/	.	56	/
O=C(N/N=C/c1cccc([N+](=O)[O-])c1)c1cccc2cc[nH]c12	.	.	.	.	.
COC(=O)c1ccc2nc(-c3ccco3)c(Cc3ccc(OC)cc3C)n2c1	.	/	.	/	/
C=C1CC(Cn2cc(Br)c(=O)[nH]c2=O)(c2ccc(-c3ccccc3)cc2)OC1=O (configuration not stated)	84	/	43	/	/
O=c1[nH]c(SCc2ccc(OC(F)(F)F)cc2)nc2c1CCC2	.	/	.	/	/
CCOc1ccc(NC(=O)CN2CCN(CC(=O)Nc3ccc(Cl)c(C(F)(F)F)c3)CC2)cc1	43	.	.	.	.
c1cn2cc(-c3ccc4c(c3)OCO4)nc2s1	.	.	.	.	.
CC(C)C[C@H]1CNC(=S)N1C[C@H]1CCCN1C[C@H](Cc1ccc(O)cc1)N1C[C@H](Cc2ccccc2)N(CCc2ccccc2)C1=S	.	/	.	/	/
O=C(CNC(=O)c1cccc(F)c1)N/N=C/c1cccc([N+](=O)[O-])c1	.	.	.	.	.
O=c1c(Br)ccc(Br)cc1Br	.	/	95.4	110.5	/
CN(C)C(CNc1ccc(C(F)(F)F)cn1)c1ccccc1 (configuration not stated)	.	.	.	62.9	.
Cc1cc(C)n(S(=O)(=O)c2ccccc2[N+](=O)[O-])n1	.	.	.	.	.
COc1cc(/C=C2/C(=O)NN(c3ccccc3)C2=O)cc(Br)c1O	.	.	.	.	.
O=C(NCCc1ccccc1Cl)c1cc(COc2ccc(F)cc2F)on1	57	.	.	.	.
CC(C)CNC(=O)C1(C)CCCN1C(=O)C(C)(C)Oc1ccc(Cl)cc1 (configuration not stated)	.	/	.	/	/
COc1ccc(Cl)cc1-c1cc(C(=O)NCc2ccc(C(F)(F)F)cc2)[nH]n1	.	/	.	/	/
SMILES	EBI2 block	APJ antagonist	CXCR6 block	CCR6 antagonist	APJ ag
CCOc1cc(C=C(C(=O)OC)C(=O)OC)ccc1OCc1ccc([N+](=O)[O-])cc1	59	.	.	.	.
CCOc1c(C)cnc2c1c(=O)n(Cc1c(F)cccc1Cl)c(=O)n2C	.	.	.	.	.
CCSc1nnc([C@H](Cc2ccccc2)NC(=O)OC(C)(C)C)o1	.	.	.	.	.
CN1CCCC(OC(=O)c2cc(Cl)ccc2Cl)C1 (configuration not stated)	.	.	.	.	.
O=C1C=CC(=O)N1c1ccc(-c2nc3ccccc3o2)cc1	.	/	60.5	/	/
CCN(CC)CCC(=O)N1C/C(=C/c2ccccc2)C(=O)/C(=C\c2ccccc2)C1	52	/	62	66	/
O=Nc1c(-c2c(O)[nH]c3cc(Br)ccc23)[nH]c2ccccc12	.	.	61	75	.
CN(C)S(=O)(=O)c1ccc2c(c1)C(=O)c1cc(S(=O)(=O)N(C)C)ccc1CC2	.	.	.	.	.
C/C(=C\C(=O)c1ccc(Br)cc1)NNC(=O)c1ccccc1	.	.	.	64.8	.
CCOc1ccc(-c2nc(N)ncc2-c2ccccc2)c(O)c1	.	.	.	.	.

Screening results from PubChem BioAssay.
